Test results from ChEMBL document CHEMBL4354825, “Design and Synthesis of Basic Selective Estrogen Receptor Degraders for Endocrine Therapy Resistant Breast Cancer” (J Med Chem, 2019).
Activity calls are given as the source filed them. The rule behind the calls is not given here.

Experiments:
[1] = molecular target: T1, Estrogen receptor (Homo sapiens) (UniProt P03372); assay: Induction of degradation of ERalpha in human MCF7:WS8 cells at 100 nM in presence of MG-132 incubated for 24 hrs by Western blot analysis; assay type: cell-based
T1 sequence (whole entry): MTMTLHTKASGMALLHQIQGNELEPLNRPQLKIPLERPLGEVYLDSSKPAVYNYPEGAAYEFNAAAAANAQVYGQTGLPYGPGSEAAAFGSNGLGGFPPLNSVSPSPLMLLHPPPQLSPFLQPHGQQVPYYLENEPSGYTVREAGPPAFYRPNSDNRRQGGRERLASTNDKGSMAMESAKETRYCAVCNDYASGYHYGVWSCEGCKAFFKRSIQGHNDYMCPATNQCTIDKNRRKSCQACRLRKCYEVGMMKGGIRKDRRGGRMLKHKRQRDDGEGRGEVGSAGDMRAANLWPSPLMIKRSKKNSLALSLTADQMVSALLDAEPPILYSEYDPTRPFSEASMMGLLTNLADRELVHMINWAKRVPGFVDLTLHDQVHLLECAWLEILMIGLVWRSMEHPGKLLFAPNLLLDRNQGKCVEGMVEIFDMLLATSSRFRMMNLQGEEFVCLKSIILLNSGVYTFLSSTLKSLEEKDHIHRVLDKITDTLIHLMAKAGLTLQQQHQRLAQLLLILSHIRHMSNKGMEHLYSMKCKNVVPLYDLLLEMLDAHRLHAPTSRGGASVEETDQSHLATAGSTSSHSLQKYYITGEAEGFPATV

Mus musculus [2] = assay: In vivo degradation of ERalpha in C57BL/6 mouse at 50 mg/kg, po measured after 7 hrs by Western blot analysis; assay type: functional, organism-based
How it was run: (§1)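 Female C57BL/6J mice aged 9–12 weeks were dosed at 50 mg/kg p.o. in PEG 400/10% HPCD (1:9 v/v). Regimens were a single dose with sacrifice at 5 h, or 3 daily doses with sacrifice 5 h (n = 5) or 7 h (n = 6) after the last dose. Ovaries and uterus were homogenized, 20 μg protein was run by SDS-PAGE, and the blot was probed for ERα and normalized to β-actin.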

Mus musculus [3] = assay: In vivo degradation of ERalpha in C57BL/6 mouse at 50 mg/kg, po administered for 3 days and measured on day 3 by Western blot analysis; assay type: functional, organism-based; how it was run: as §1
T47D [4] = assay: Cytotoxicity against human T47D 3D spheroid cells assessed as reduction in tumor cell viability at 10 nM incubated for 14 days by celltiter-glo 3D cell viability assay
[5] = Antiproliferative activity against human MCF7:WS8 cells assessed as reduction in cell viability incubated for 5 days by Hoechst 33258 dye based assay; assay type: functional; settings: MCF7:WS8, 120 h
How it was run: (§2)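 Cells were seeded at 5000 per well; MCF7:WS8 had been estrogen-stripped for 2 days first. Compounds were serially diluted in DMSO, with 0.01% DMSO as vehicle. The medium was removed on day 5 (MCF7:WS8) or day 7 (MCF7:5C), and cells were lysed by freezing at −80 °C overnight. DNA was measured by Hoechst 33258 fluorescence. Maximum efficacy was normalized to vehicle (0%) and no cells (100%); at least three biological replicates.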

[6] = Antiproliferative activity against human MCF7:5C cells assessed as reduction in cell viability incubated for 7 days by Hoechst 33258 dye based assay relative to control; assay type: functional; settings: 168 h; how it was run: as §2
[7] = Antiproliferative activity against human MCF7:WS8 cells assessed as reduction in cell viability incubated for 5 days by Hoechst 33258 dye based assay relative to control; assay type: functional; settings: MCF7:WS8, 120 h; how it was run: as §2
T47D [8] = assay: Cytotoxicity against human T47D 3D spheroid cells harboring Y537S mutant assessed as reduction in tumor cell viability at 10 nM incubated for 14 days by celltiter-glo 3D cell viability assay
Rattus norvegicus [9] = assay: Induction of uterotrophic activity in Sprague-Dawley rat assessed as increase in uterine weight at 2 mg/kg, sc administered for 3 days and measured after 24 hrs of last dosing by hematoxylin eosin staining based imaging analysis; assay type: functional, organism-based
How it was run: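 Female Sprague Dawley rats, 12 days old, were housed with foster dams (6 per dam) and acclimated for one week. From day 19 they received 3 daily doses of 2 mg/kg s.c. in peanut oil. Animals were killed 24 h after the last dose, and uteri were excised, trimmed of fat and mesentery, and weighed. Half of each uterus was fixed in 4% paraformaldehyde, paraffin embedded and stained with H&E.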

Homo sapiens [10] = species: Homo sapiens; assay: Cytotoxicity against human MCF7:WS8 3D spheroid cells assessed as reduction in tumor cell viability at 10 nM incubated for 14 days by celltiter-glo 3D cell viability assay
[11] = Drug concentration in C57BL/6 mouse brain at 5 mg, sc measured after 0.5 hrs by LC/MS-MS analysis; assay type: ADME, organism-based; settings: read-out: Drug uptake
How it was run: (§3)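 PK screen in female C57BL/6 mice (N = 3 per time point) given 5 mg s.c. single dose; mice perfused, plasma and brain collected postmortem at 0.5 and 2 h; analyte quantified by LC-MS/MS in MRM mode against standard curves prepared in the matching matrix with a common internal standard; mean and s.d. reported.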

MCF7:TAM1 [12] = assay: Cytotoxicity against human MCF7:TAM1 3D spheroid cells assessed as reduction in tumor cell viability at 10 nM incubated for 14 days by celltiter-glo 3D cell viability assay
MCF7:TAM1 [13] = assay: Antitumor activity against human MCF7:TAM1 cells xenografted in athymic nude mouse assessed as tumor regression at 5 mg, sc measured after 4 weeks; assay type: functional, organism-based
How it was run: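 Ovariectomized athymic female nude mice, 4–6 weeks old, carrying MCF7:TAM1 tumours established in the mammary fat pad, with E2 supplied from 1.0 cm silastic capsules implanted s.c. Dosing was 5 mg/week s.c. in sesame oil. Tumour cross-sectional area was measured weekly with calipers as (length/2)×(width/2)×π, and mean area was plotted against time in weeks.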

T47D [14] = assay: Cytotoxicity against human T47D 3D spheroid cells harboring D538G mutant assessed as reduction in tumor cell viability at 10 nM incubated for 14 days by celltiter-glo 3D cell viability assay
[15] = Drug concentration in C57BL/6 mouse brain at 5 mg, sc measured after 2 hrs by LC/MS-MS analysis; assay type: ADME, organism-based; settings: read-out: Drug uptake; how it was run: as §3
Homo sapiens [16] = species: Homo sapiens; assay: Cytotoxicity against human MCF7:WS8 3D spheroid cells assessed as reduction in tumor spheroid size at 10 nM incubated for 14 days
[17] = Plasma concentration in C57BL/6 mouse at 5 mg, sc measured after 2 hrs by LC/MS-MS analysis; assay type: ADME, organism-based; how it was run: as §3
[18] = Plasma concentration in C57BL/6 mouse at 5 mg, sc measured after 0.5 hrs by LC/MS-MS analysis; assay type: ADME, organism-based; how it was run: as §3
Rattus norvegicus [19] = assay: Induction of uterotrophic activity in Sprague-Dawley rat assessed as increase in uterine weight at 10 mg/kg, po administered for 3 days and measured after 24 hrs of last dosing by hematoxylin eosin staining based imaging analysis; assay type: functional, organism-based
How it was run: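 Female Sprague-Dawley rats were dosed from day 19 of age once daily for 3 days: 10 mg/kg p.o. in 2% Tween 80/0.5% methylcellulose. EE2 (0.1 mg/kg p.o., peanut oil) was the positive control. Uteri were excised and weighed 24 h after the last dose; one half was fixed in 4% paraformaldehyde for H&E histology.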

Cc1cc(Cl)cc(C)c1C(=O)c1sc2cc(O)ccc2c1Oc1ccc(/C=C/C(=O)O)cc1
Activity [1]: Active
Activity (Mus musculus [2]): Active
Activity (Mus musculus [3]): Active

C[C@]12CC[C@@H]3c4ccc(O)cc4C[C@@H](CCCCCCCCC[S+]([O-])CCCC(F)(F)C(F)(F)F)[C@H]3[C@@H]1CC[C@@H]2O (some centres undefined) [FULVESTRANT]
Activity (T47D [4]): Active
IC50 [5]: 0.603 nM
Emax [6]: 48%
Emax [7]: 66%
Activity (T47D [8]): Active
Activity (Rattus norvegicus [9]): inactive
Activity (Homo sapiens [10]): Active
concentration at 0.5 h [11]: 0.0007 µM
Activity (MCF7:TAM1 [12]): Active
Activity (MCF7:TAM1 [13]): Active
Activity (T47D [14]): Active
concentration at 2 h [15]: 0.0474 µM
Activity (Homo sapiens [16]): Active
concentration at 2 h [17]: 0.301 µM
concentration at 0.5 h [18]: 0.0312 µM

Cc1c(-c2ccc(O)cc2)n(Cc2ccc(OCCN3CCCCCC3)cc2)c2ccc(O)cc12
Activity (Rattus norvegicus [19]): inactive
